Results of several laboratories.
Protocols differ between the studies behind these lines.
Target: Tyrosine-protein kinase Blk (BLK, Homo sapiens, UniProt P51451)

| Compound | read-out | action | technique | concentration | quantity | result |
| --- | --- | --- | --- | --- | --- | --- |
| O=C1Nc2ccc(Cl)cc2C1=Cc1cc(Cl)c(O)c(Cl)c1 | cell-free assay |  |  | 0.5 µM | remaining signal | 102% |
| CNC(=O)c1cc2c(Oc3ccc(NC(=O)C4(C(=O)Nc5ccc(F)cc5)CC4)cc3)ccnc2cc1OC | enzyme activity | inhibitor | radiometric | 1 µM | inhibition | 94% |
| O=C(Nc1cccnn1)N1CC(C/C=C/c2cncc(Oc3ccc(C(F)(F)F)cn3)n2)C1 | cell-free assay |  | competition with immobilised ligand | 1 µM | remaining binding | 65% |
| Cc1ccc(NC(=O)c2ccc(C)c(C(F)(F)F)c2)cc1C#Cc1nn(C2CCC(O)CC2)c2ncnc(N)c12 (stereo not drawn) | cell-free assay |  |  | 10 µM | remaining signal | 0% |
| Nc1ncnc2occ(-c3ccc(NC(=O)Nc4cc(C(F)(F)F)ccc4F)cc3)c12 | cell-free assay |  |  | 20 µM | remaining signal | 0.45% |
| CC(C)(C)c1nc(-c2cccc(NS(=O)(=O)c3c(F)cccc3F)c2F)c(-c2ccnc(N)n2)s1 | enzyme activity | inhibitor | radiometric | 1 µM | remaining activity | 29% |
| O=C(Nc1cnn(-c2csc(C(=O)NC3COC3)c2)c1)Nc1c(F)cccc1Cl | enzyme activity | inhibitor |  | 5 µM | remaining activity | 96.1% |
| CN(C(=O)c1ccccc1)c1cc(N(C)c2ccc3c(c2)CCc2ccc(C(=O)NCCN4CCOCC4)cc2C3=O)ccc1F | cell-free assay |  | competition with immobilised ligand | 1 µM | remaining binding | 100% |
| CN1CC(Oc2cnc(C#N)cc2-c2ccn3nc(NC(=O)C4CC4)cc3c2)C1 | enzyme activity | inhibitor |  | 1 µM | inhibition | 28% |
| Cc1nccc(COC(=O)N2C[C@@H]3[C@@H](CNC(=O)c4ccc5[nH]nnc5c4)[C@@H]3C2)n1 | cell-free assay |  | competition with immobilised ligand | 1 µM | remaining binding | 93% |
| COc1cc2ncnc(Nc3ccc(Oc4ccccc4)c(C)c3C)c2cc1OC | enzyme activity | inhibitor |  | 1 µM | inhibition | 71% |
| N#Cc1ccc(Nc2ccc3[nH]c(=O)[nH]c3c2)c(Cl)c1 | cell-free assay |  | competition with immobilised ligand | 1 µM | remaining binding | 97% |
| N#CCCc1ccc2c(c1)-c1[nH]c3ccc([N+](=O)[O-])cc3c1CC(=O)N2 | cell-free assay |  |  | 0.5 µM | remaining signal | 78.8% |
| CC(C)(O)[C@H]1CC[C@H](Nc2ccc3ncc(-c4cccc(C(F)(F)F)c4)n3n2)CC1 | enzyme activity | inhibitor |  | 1 µM | remaining activity | 37.5% |
| CCOCCn1cc(C(=O)Nc2ccc(-n3nc(-c4cccnc4)cc3C(F)(F)F)cn2)ccc1=O | cell-free assay |  | competition with immobilised ligand | 1 µM | remaining binding | 89% |
| Nc1nc(Nc2ccc(S(N)(=O)=O)cc2)nn1C(=O)c1c(F)cccc1F | cell-free assay |  |  | 0.5 µM | remaining signal | 90.1% |
| Cc1ccc(C(=O)Nc2ccc(CN3CCN(C)CC3)c(C(F)(F)F)c2)cc1C#Cc1cnc2cccnn12 | enzyme activity |  |  | 23.5 nM | remaining activity | 1.2% |
| C=CC(=O)Nc1cc(Nc2nccc(Nc3cc(Cl)c(F)cc3C(C)(C)O)n2)c(OC)cc1N1CC[C@@H](N(C)C)C1 | enzyme activity | inhibitor |  | 1 µM | inhibition | 90% |
